Results from different studies.
Lines come from different studies, so protocols differ.
Target: Serine/threonine-protein kinase 32C (STK32C, Homo sapiens, UniProt Q86UX6)

SMILES | observed | method | tested at | remaining binding [%]
COc1ncc2cc3ccccc3nc2c1C#N | cell-free assay | competition with immobilised ligand | 5 µM | 100
CNC(=O)[C@@H]1CC[C@@H](n2c(-c3ccc4cnccc4c3)nc3ccc(C(=O)NCc4cccc(C(N)=O)c4)cc32)C1 | binding | competition with immobilised ligand | 1 µM | 93
O=C(Nc1c[nH]nc1C(=O)NC1CCNCC1)c1cc(F)cc(F)c1 | binding | competition with immobilised ligand | 1 µM | 97
CC1=C(C#N)C(c2ccc3c(c2)c(NC(=O)c2ccccc2C)nn3C)C(C#N)=C(C)N1 | cell-free assay | competition with immobilised ligand | 1 µM | 79
COc1ccnn2ncc(-c3ccnc(N(C)C)n3)c12 | binding |  | 1 µM | 80
C[C@@H](c1ccc(-n2cnc3c(N)ncnc32)cc1)N1CCc2nn(C)c(Cc3ccccc3)c2C1=O | binding | competition with immobilised ligand | 0.1 µM | 89
CCN1CCN(Cc2ccc(C(=O)Nc3ccc(C)c(Oc4ccc5c(c4)CC(=O)N5)c3)cc2C(F)(F)F)CC1 | binding | competition with immobilised ligand | 1 µM | 100
CO[C@H]1CC[C@H](CNc2ccc(S(=O)(=O)NC(=O)c3ccc(N4CCN(CC5=C(c6ccc(Cl)cc6)CC(C)(C)CC5)CC4)cc3Oc3cnc4[nH]ccc4c3)cc2[N+](=O)[O-])CC1 | cell-free assay | competition with immobilised ligand | 1 µM | 54
c1cnn2ncc(-c3ccnc(N4CCC45COC5)n3)c2c1 | binding |  | 1 µM | 68
CNC(=O)Nc1ccc2c(c1)[C@@]1(CC2)OC(=O)N(CC(=O)N(Cc2ccc(F)cc2)[C@@H](C)C(F)(F)F)C1=O | cell-free assay | competition with immobilised ligand | 1 µM | 100
CN(C)c1nccc(-c2cnc3ncccn23)n1 | binding |  | 1 µM | 100
O=C(c1ccc(Nc2ncc(Cl)c(-c3cc4ccccc4s3)n2)cc1)N1CCC(N2CCCC2)CC1 | binding | competition with immobilised ligand | 1 µM | 100
C[C@@H]1CCN(c2nccc(-c3cnn4ncccc34)n2)C1 | binding |  | 1 µM | 83
CCOC(=O)c1cc2cc(-c3cc(C(=O)NCc4ccc(C(=O)O)cc4)nn3C)ccc2[nH]1 | cell-free assay | competition with immobilised ligand | 0.1 µM | 100
Cc1cnc(Nc2ccc(C(=O)N3CCC(N4CCCC4)CC3)cc2)nc1-c1cc2ccccc2s1 | binding | competition with immobilised ligand | 1 µM | 100
Cc1nc(Cc2cccc(C(F)(F)F)c2)sc1-c1ccc(C(N)=O)nc1 | cell-free assay | competition with immobilised ligand | 1 µM | 87
C[C@@H]1CN(c2ccc3ncc(-c4ccc5[nH]nc(C6CC6)c5c4)n3n2)C[C@H](C)O1 | binding | competition with immobilised ligand | 0.5 µM | 100
